# EWS-Fli block: EWS/Fli-driven NR0B1 reporter inhibitors, primary screen, A673 cells, NR0B1 luciferase, luminescence, MLPCN library. viability-normalised. inhibition, % at 12.6 µM. 350,000 compounds, 0.67% hits;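 active = mean inhibition of at least 50% after viability correction, with every replicate also passing that limit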;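 note: firefly luciferase signal divided by Alamar Blue viability fluorescence both relative to DMSO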
# Shn3 inh set2: reduction of Shn3 3'UTR firefly luciferase signal, primary screen, Schnurri-3 inhibitor project, cell-based, Clone20 osteoblasts, set 2; Clone20 osteoblast Shn3 3'UTR firefly luciferase, 24 h; inhibition, % at 12.5 µM; 360,000 compounds, 0.52% hits;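 active = mean inhibition of at least 75% with every replicate also reaching 75%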;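 note: 0% = median of neutral control wells and 100% = pilot-screen positive control compound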
# aSyn UTR inh: MLPCN primary screen, SNCA 5' untranslated region. alpha-synuclein 5'UTR reporter, inhibitor activity. 300,000 compounds, 0.82% hits. inhibition, % (tested at 7.5 µM); in the data active = inhibition above about 60%;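 note: H4 neuroglioblastoma cells stably carrying SNCA 5'UTR luciferase fusion; 0% = DMSO wells and 100% = positive control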
# FN deposit inh: inhibitors of fibronectin matrix deposition, primary screen, AH1F cells, Alexa488-fibronectin fluorescence, plate reader. AH1F fibroblasts, overnight. inhibition, % at 12.6 µM. 350,000 compounds, 0.086% hits;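 active = mean inhibition across replicates of 30% or more, regardless of how many single replicates reach that level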;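 note: positive control wells lacked labelled fibronectin entirely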
#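 Material: AH1F fibroblasts assembling fluorescent fibronectin matrix; amount: 10000 AH1F cells/well; medium: DMEM, 2% serum; reagent: Alexa488-fibronectin, 24 nM final in well; dosing: single compound dose, delivered by pin transfer; incubation: 1 h adhesion, overnight exposure; detection: fluorescence after three HBSS washes, excitation 485 nm, emission 525 nm; measure: fibronectin deposition inhibition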
# PAX8 reporter: inhibitors of PAX8-driven TPO luciferase reporter, primary screen, RMG-I cells, single concentration; SteadyGlo, 24 h; inhibition, % at 12.6 µM; 360,000 compounds, 1.2% hits;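 active = mean replicate inhibition at least 60% with every replicate also reaching 60%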;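 note: luciferase light reporting Pax8 driven TPO promoter activity; plate controls were median of neutral control wells for no effect and mitoxantrone controls for full effect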
# LMP1 NFkB inh: EBV LMP1-driven NF-kappaB luciferase reporter inhibitors, primary screen, cell-based, luminescence, single point. LMP1-induced NF-kappaB luciferase reporter cells. inhibition, % at 12.5 µM. 350,000 compounds, 0.69% hits; in the data active = inhibition above about 41%;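 note: 0% = neutral control wells and 100% = reference inhibitor control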
# Active calls of the source: *; . = not tested or not shown; ! = not active in a repeat. Compounds with a hit are over-represented: about 2.1% of the library has one in this group of screens.
SMILES,EWS-Fli block,Shn3 inh set2,aSyn UTR inh,FN deposit inh,PAX8 reporter,LMP1 NFkB inh
CCCNC(=O)N1CC2(CN(C(=O)c3ccncc3)C2)c2c([nH]c3cc(OC)ccc23)[C@@H]1CO,-7,.,.,.,.,.
C[C@@H]1CN([C@@H](C)CO)C(=O)c2cc(NS(=O)(=O)c3ccc(Cl)cc3)ccc2O[C@@H](C)CCCCO[C@@H]1CN(C)S(=O)(=O)c1ccc(Cl)cc1,-3,.,.,-13,15,.
CC(C)NC(=O)N(C)C[C@@H]1OCCCC[C@@H](C)Oc2ccc(NS(=O)(=O)c3ccc(Cl)cc3)cc2C(=O)N([C@@H](C)CO)C[C@H]1C,-5,.,.,1,-6,.
CO[C@H]1CN(C)C(=O)c2cc(NC(=O)c3ccccc3)ccc2OC[C@H](C)N(C(=O)C2CC2)C[C@@H]1C,2,.,.,11,.,.
Cc1ccc(NC(=S)NCc2ccccn2)cc1,.,-12,-26,.,.,-4
C[C@H](CO)N1C[C@H](C)[C@@H](CN(C)C(=O)Nc2ccnc(N3CCOCC3)c2)OCc2cnnn2CCCC1=O,7,-5,.,3,91*!,3
C[C@H]1CN([C@@H](C)CO)C(=O)c2cc(NS(=O)(=O)c3ccccc3)ccc2O[C@H]1CN(C)Cc1ccc(Oc2ccccc2)cc1,7,.,.,.,-22,.
O=C(C1CCC1)N1CC(=O)N2[C@H](CO)[C@H](c3ccc(C#CCc4ccccc4)cc3)[C@H]2C1,-5,.,.,-4,83*,.
CC=Cc1ccc2n(c1=O)C[C@@H]1[C@@H](CO)[C@H](C(=O)NCC3CC3)[C@H]2N1CC1CCOCC1 (mixture of isomers),-6,.,.,.,-2,.
CCOCCC(=O)Nc1ccc2c(c1)c(=O)n(C)n2C/C=C/c1ccccc1,60*,26,.,0,20,.
C[C@@H](C(=O)Nc1ccc2c(c1)OCO2)n1c(=O)[nH]c2ccccc2c1=O,.,-15,29,14,-3,-3
Cc1ccc(NC(=O)CN(C)C(=O)Cc2ccc(Cl)c(Cl)c2)cc1,-28,-6,-21,0,22,-6
Cc1cccc(S(=O)(=O)N2CCCCN3[C@H](CO)[C@H](c4ccc(C#CC(C)C)cc4)[C@H]3C2)c1,17,.,.,.,78*,.
C[C@H](NC(=O)C[C@@H]1CC[C@H](NC(=O)C2CCOCC2)[C@@H](CO)O1)c1ccccc1,4,.,.,8,-3,.
CC(=O)Nc1sc(C)c(C)c1C(=O)OCC(=O)N(CC(C)C)c1c(N)n(Cc2ccccc2)c(=O)[nH]c1=O,63*,66,77*,-5,-11,-249
C[C@H](CO)N1C[C@H](C)[C@H](CN(C)C(=O)C2CCCCC2)Oc2ncc(-c3cccc(F)c3)cc2C1=O,-6,.,.,.,.,.
Cc1ccc(S(=O)(=O)N(C)C[C@@H]2OCCCC[C@H](C)Oc3ccc(NC(=O)c4ccncc4)cc3C(=O)N([C@@H](C)CO)C[C@H]2C)cc1,-12,.,.,-7,-31,.
Cc1ccc(S(=O)(=O)Nc2ccc3c(c2)C(=O)N([C@@H](C)CO)C[C@H](C)[C@@H](CN(C)C(=O)Nc2ccc(C(F)(F)F)cc2)OCCCC[C@@H](C)O3)cc1,9,.,.,-8,75*,.
Cn1nc(-c2ccc(N3CCCCC3)c(NC(=O)c3ccco3)c2)c2ccccc2c1=O,.,43,67*,9,.,28
O=C(C[C@H]1CC[C@H]2[C@@H](COC[C@@H](O)CN2C(=O)Nc2ccccc2)O1)NC1Cc2ccccc2C1,0,.,.,4,19,.
C[C@H]1CCCCO[C@@H](CN(C)S(=O)(=O)c2ccc(Cl)cc2)[C@@H](C)CN([C@@H](C)CO)C(=O)c2cc(N(C)C)ccc2O1,3,.,.,.,70*,.
CCOC(=O)C1(CCOc2ccccc2)CCN(Cc2ccc(O)c(Cl)c2)CC1,22,7,108*,-2,31,-7
C[C@@H]1CCCCO[C@H](CN(C)C(=O)C2CCCCC2)[C@H](C)CN([C@H](C)CO)C(=O)c2cc(NS(=O)(=O)c3ccc(Cl)cc3)ccc2O1,17,.,.,-3,67*,.

# Source: PubChem BioAssay
